Test results: ChEMBL document CHEMBL4480370, “Synthesis and preliminary evaluation of the anti-cancer activity on A549 lung cancer cells of a series of unsaturated disulfides” (2019)
The source made the active and inactive calls. The calls are words filed in the database; no cut-off is given here.

How the values were obtained:
[1] = tested on: A549; experiment: Cytotoxicity against human A549 cells assessed as reduction in cell viability at 250 uM after 48 hrs by CellTiter-Glo luminescent assay; assay type: functional, cell-based
Method in brief: (§1)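 A549 cells kept in RPMI 1640 with 10% fetal bovine serum and 100 units per ml penicillin–streptomycin. Each molecule was applied at 50, 100, 250 and 500 μM, with viability read at 24 or 48 h by CellTiter-Glo luminescence. Values are expressed relative to untreated control (C), as the mean of three repeats with relative standard deviation.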

[2] = tested on: A549; experiment: Cytotoxicity against human A549 cells assessed as reduction in cell viability at 50 to 500 uM by CellTiter-Glo luminescent assay; assay type: functional, cell-based; conditions: TDE = time-dependent effect; method in brief: as §1
[3] = tested on: A549; experiment: Cytotoxicity against human A549 cells assessed as reduction in cell viability after 48 hrs by CellTiter-Glo luminescent assay; assay type: functional, cell-based; method in brief: as §1
[4] = tested on: A549; experiment: Cytotoxicity against human A549 cells assessed as reduction in cell viability after 24 hrs by CellTiter-Glo luminescent assay; assay type: functional, cell-based; method in brief: as §1
[5] = tested on: A549; experiment: Cytotoxicity against human A549 cells assessed as reduction in cell viability at 50 uM after 48 hrs by CellTiter-Glo luminescent assay relative to control; assay type: functional; method in brief: as §1
[6] = tested on: A549; experiment: Cytotoxicity against human A549 cells assessed as reduction in cell viability at 500 uM after 48 hrs by CellTiter-Glo luminescent assay relative to control; assay type: functional; method in brief: as §1
[7] = tested on: A549; experiment: Cytotoxicity against human A549 cells assessed as reduction in cell viability at 500 uM after 24 hrs by CellTiter-Glo luminescent assay; assay type: functional, cell-based; method in brief: as §1
[8] = tested on: A549; experiment: Cytotoxicity against human A549 cells assessed as reduction in cell viability at 50 to 500 uM after 24 hrs by CellTiter-Glo luminescent assay; assay type: functional, cell-based; method in brief: as §1
[9] = tested on: A549; experiment: Cytotoxicity against human A549 cells assessed as reduction in cell viability at 100 to 250 uM after 48 hrs by CellTiter-Glo luminescent assay; assay type: functional, cell-based; method in brief: as §1

For `C=CCCSSCCC=C`, the Activity [1] was “Active”, the Activity [2] was “Tde” and the Activity [3] was “Dose-dependent effect”. For the same molecule, the Activity [4] was “Dose-dependent effect”, the Activity [5] was 68% and the Activity [6] was 100%.

`C=CCSSCC=C` [DIALLYLDISULFIDE] was tested, and the Activity [2] was “Tde”, the Activity [4] was “Dose-dependent effect” and the Activity [5] was 54%. The Activity [6] was 65%.

`CCCC=CCSSCC=CCCC` (mixture of isomers) was tested, and the Activity [7] was “Active”.

In the case of `C=CCCCCSSCCCCC=C`, the Activity [8] is reported as “inactive”.

In the case of `C/C=C/CSSC/C=C/C`, the Activity [9] is reported as “Active”, the Activity [2] is reported as “Tde” and the Activity [4] is reported as “Dose-dependent effect”. It also gave an Activity [5] of 70% and an Activity [6] of 84%.

With `CCC/C=C/CSSC/C=C/CCC` the Activity [7] was “Active”.
